Measured values reported in ChEMBL document CHEMBL2331353, “Synthesis and biological evaluation of some novel resveratrol amide derivatives as potential anti-tumor agents” (Eur J Med Chem, 2013).

How the values were obtained:
B16-F10 = assay: Antitumor activity against mouse B16F10 cells assessed as inhibition of cell proliferation after 48 hrs by MTT assay; assay type: functional, cell-based; conditions: B16-F10, 48 h
Outline: (§1)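 Cells grown to log phase in RPMI 1640 with 10% FBS, seeded at 2×10^4 cells/mL and preincubated 24 h at 37 °C, 5% CO2. Compounds at preset concentrations added (6 wells), celecoxib as positive reference, 48 h exposure. MTT (2.5 mg/mL in PBS) for 4 h, then SDS/isobutanol/HCl extraction overnight at 37 °C. OD read at 570 nm. Triplicate wells per concentration, at least three independent runs.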

[1] = biological target: T1, Prostaglandin G/H synthase 2 (Mus musculus, UniProt Q05769); assay: Inhibition of COX-2 in mouse RAW264.7 cells assessed as decrease in LPS-induced PGE2 production; assay type: cell-based
T1 sequence (Q05769 whole entry): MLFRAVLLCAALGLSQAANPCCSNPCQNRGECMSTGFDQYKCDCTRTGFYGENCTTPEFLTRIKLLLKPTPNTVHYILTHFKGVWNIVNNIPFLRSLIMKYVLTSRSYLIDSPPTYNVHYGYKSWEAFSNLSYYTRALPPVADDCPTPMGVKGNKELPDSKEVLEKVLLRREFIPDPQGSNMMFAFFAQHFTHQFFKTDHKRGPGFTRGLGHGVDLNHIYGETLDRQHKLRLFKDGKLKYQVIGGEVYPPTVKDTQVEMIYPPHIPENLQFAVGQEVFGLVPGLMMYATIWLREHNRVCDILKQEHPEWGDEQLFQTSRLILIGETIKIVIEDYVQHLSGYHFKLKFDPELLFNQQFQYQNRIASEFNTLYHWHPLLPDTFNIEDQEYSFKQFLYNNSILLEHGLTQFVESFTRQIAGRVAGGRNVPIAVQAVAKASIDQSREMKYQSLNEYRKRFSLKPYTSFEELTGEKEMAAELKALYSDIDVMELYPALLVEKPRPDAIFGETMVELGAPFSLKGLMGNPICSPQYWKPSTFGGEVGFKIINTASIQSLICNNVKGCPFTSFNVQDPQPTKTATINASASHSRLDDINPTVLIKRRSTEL

MCF7 = assay: Antitumor activity against human MCF7 cells assessed as inhibition of cell proliferation after 48 hrs by MTT assay; assay type: functional, cell-based; conditions: MCF7, 48 h; outline: as §1
A549 = assay: Antitumor activity against human A549 cells assessed as inhibition of cell proliferation after 48 hrs by MTT assay; assay type: functional, cell-based; conditions: A549, 48 h; outline: as §1
[2] = biological target: T2, Prostaglandin G/H synthase 2 (Homo sapiens, UniProt P35354); assay: Inhibition of COX-2 (unknown origin) by chemiluminescence assay
T2 sequence (P35354 whole entry): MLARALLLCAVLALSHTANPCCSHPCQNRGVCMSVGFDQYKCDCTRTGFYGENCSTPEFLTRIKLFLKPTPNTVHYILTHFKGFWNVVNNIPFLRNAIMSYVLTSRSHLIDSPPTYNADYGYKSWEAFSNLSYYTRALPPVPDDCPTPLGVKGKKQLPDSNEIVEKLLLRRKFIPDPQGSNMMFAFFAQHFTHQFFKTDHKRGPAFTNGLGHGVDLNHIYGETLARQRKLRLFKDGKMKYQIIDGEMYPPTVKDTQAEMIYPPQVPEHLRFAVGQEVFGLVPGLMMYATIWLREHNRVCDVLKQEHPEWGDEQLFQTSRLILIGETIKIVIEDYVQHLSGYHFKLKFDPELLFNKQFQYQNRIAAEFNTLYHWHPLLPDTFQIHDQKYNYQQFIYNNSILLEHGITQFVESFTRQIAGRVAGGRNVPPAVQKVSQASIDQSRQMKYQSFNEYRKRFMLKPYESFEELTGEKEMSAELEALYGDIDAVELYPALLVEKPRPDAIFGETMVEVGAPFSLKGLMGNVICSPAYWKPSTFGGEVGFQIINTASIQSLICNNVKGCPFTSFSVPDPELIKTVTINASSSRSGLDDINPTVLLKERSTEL

[3] = biological target: Prostaglandin G/H synthase 1 (Homo sapiens, UniProt P23219); assay: Inhibition of COX-1 (unknown origin) by chemiluminescence assay
Chain of Prostaglandin G/H synthase 1 (P23219 whole entry): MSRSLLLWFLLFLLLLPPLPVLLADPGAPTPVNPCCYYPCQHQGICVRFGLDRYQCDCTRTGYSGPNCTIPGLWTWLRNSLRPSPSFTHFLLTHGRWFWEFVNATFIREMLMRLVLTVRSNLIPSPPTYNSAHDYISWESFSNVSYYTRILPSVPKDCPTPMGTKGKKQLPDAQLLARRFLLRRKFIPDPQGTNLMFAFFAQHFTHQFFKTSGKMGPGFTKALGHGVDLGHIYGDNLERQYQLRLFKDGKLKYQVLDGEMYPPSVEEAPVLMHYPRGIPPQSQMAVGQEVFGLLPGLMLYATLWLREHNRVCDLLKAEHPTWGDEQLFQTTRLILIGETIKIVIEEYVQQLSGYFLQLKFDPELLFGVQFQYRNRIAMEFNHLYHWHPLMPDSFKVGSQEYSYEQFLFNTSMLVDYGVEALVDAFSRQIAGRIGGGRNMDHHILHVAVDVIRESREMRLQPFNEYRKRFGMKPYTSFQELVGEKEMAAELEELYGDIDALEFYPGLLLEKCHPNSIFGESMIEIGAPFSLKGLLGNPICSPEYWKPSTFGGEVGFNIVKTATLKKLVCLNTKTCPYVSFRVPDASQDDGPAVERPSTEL

Row | SMILES | IC50 (B16-F10) [µM] | IC50 [1] [µM] | IC50 (MCF7) [µM] | IC50 (A549) [µM] | IC50 [2] [µM] | IC50 [3] [µM]
1 | C=CCN(CC=C)C(=O)/C=C/c1c(/C=C/c2ccc(OC)cc2)cc(OC)cc1OC | 8.18 | 3.28 | 3.22 | 5.89 | 8.01 | 35
2 | CCCCCCCCNC(=O)/C=C/c1c(/C=C/c2ccc(OC)cc2)cc(OC)cc1OC | 8.06 | 13.8 | 4.28 | 8.66 | 20.1 | > 50
3 | COc1ccc(/C=C/c2cc(OC)cc(OC)c2/C=C/C(=O)NC2CC2)cc1 | 10.2 | 7.05 | 3.94 | 8.81 | 13 | > 50
4 | COc1ccc(/C=C/c2cc(OC)cc(OC)c2/C=C/C(=O)NCCCCl)cc1 | 2.78 | 0.39 | 1.98 | 1.98 | 1.27 | 38.4
5 | COc1ccc(/C=C/c2cc(OC)cc(OC)c2/C=C/C(=O)N2CCN(C)CC2)cc1 | 5.67 | 1.62 | 2.29 | 4.51 | 5.78 | 39.1
6 | COc1ccc(/C=C/c2cc(OC)cc(OC)c2/C=C/C(=O)N2CCC(C)CC2)cc1 | 7.76 | 8.09 | 6.45 | 7.2 | 10.3 | > 50
7 | CCC(C)NC(=O)/C=C/c1c(/C=C/c2ccc(OC)cc2)cc(OC)cc1OC (stereo not drawn) | 4.38 | 2.09 | 3.43 | 3.95 | 4.56 | > 50
8 | COc1ccc(/C=C/c2cc(OC)cc(OC)c2/C=C/C(=O)N2CC(C)CC(C)C2)cc1 (stereo not drawn) | 3.26 | 0.58 | 1.57 | 2.27 | 1.98 | 45.1
9 | COc1ccc(/C=C/c2cc(OC)cc(OC)c2/C=C/C(=O)NCCCN2CCOCC2)cc1 | 6.83 | 3.68 | 4.15 | 4.22 | 8.92 | > 50
10 | COc1ccc(/C=C/c2cc(OC)cc(OC)c2/C=C/C(=O)N2CCOCC2)cc1 | 3.08 | 0.85 | 3.31 | 2.32 | 1.88 | > 50
11 | CCCN(CCC)C(=O)/C=C/c1c(/C=C/c2ccc(OC)cc2)cc(OC)cc1OC | 5.98 | 3.88 | 2 | 5.58 | 8.06 | 45.9
12 | CCCCCN(CCCCC)C(=O)/C=C/c1c(/C=C/c2ccc(OC)cc2)cc(OC)cc1OC | 9.27 | 7.19 | 6.13 | 7.49 | 16.4 | > 50
13 | CCCCN(CCCC)C(=O)/C=C/c1c(/C=C/c2ccc(OC)cc2)cc(OC)cc1OC | 9.03 | 4.12 | 3.99 | 6.16 | 10.1 | > 50
14 | Cc1ccc(-c2cc(C(F)(F)F)nn2-c2ccc(S(N)(=O)=O)cc2)cc1 [CELECOXIB] | – | – | – | 15.6 | – | –
15 | COc1ccc(/C=C/c2cc(OC)cc(OC)c2/C=C/C(=O)N2CCCC(C)C2)cc1 (stereo not drawn) | 8.25 | 3.16 | 11.9 | 5.82 | 7.09 | > 50
16 | COc1ccc(/C=C/c2cc(OC)cc(OC)c2/C=C/C(=O)N(C)C)cc1 | 5.78 | 4.36 | 6.86 | 6 | 13 | > 50
17 | COc1ccc(/C=C/c2cc(OC)cc(OC)c2/C=C/C(=O)O)cc1 | 6.78 | 3.01 | 6.1 | 5.46 | 6.89 | > 50

Row | SMILES | IC50 (B16-F10) [µM] | IC50 [1] [µM] | IC50 (MCF7) [µM] | IC50 (A549) [µM] | IC50 [2] [µM] | IC50 [3] [µM]
18 | COc1ccc(/C=C/c2cc(OC)cc(OC)c2/C=C/C(=O)N2CCSCC2)cc1 | 8.1 | 3.18 | 2.76 | 5.4 | 8.01 | 45.2
19 | CCCNC(=O)/C=C/c1c(/C=C/c2ccc(OC)cc2)cc(OC)cc1OC | 9.08 | 2.08 | 5.61 | 5.17 | 6.75 | > 50
20 | COc1ccc(/C=C/c2cc(OC)cc(OC)c2/C=C/C(=O)Nc2cc(OC)c(OC)c(OC)c2)cc1 | 8.15 | 2.1 | 7.01 | 5.14 | 6.66 | > 50
21 | CCNC(=O)/C=C/c1c(/C=C/c2ccc(OC)cc2)cc(OC)cc1OC | 6.99 | 7.06 | 7.06 | 7.86 | 12.4 | 35.4
22 | COc1ccc(/C=C/c2cc(OC)cc(OC)c2/C=C/C(=O)N2CCC(Cl)CC2)cc1 | 4.69 | 0.46 | 4.95 | 2.08 | 1.45 | 40.6
23 | COc1ccc(/C=C/c2cc(OC)cc(OC)c2/C=C/C(=O)N2CCCCC2)cc1 | 9.75 | 15.3 | 6.05 | 10.6 | 23.2 | > 50
24 | COc1ccc(/C=C/c2cc(OC)cc(OC)c2/C=C/C(=O)N2CCCCC2C)cc1 (stereo not drawn) | 7.66 | 2.44 | 4.35 | 5.77 | 6.69 | > 50
25 | C#CCNC(=O)/C=C/c1c(/C=C/c2ccc(OC)cc2)cc(OC)cc1OC | 8.28 | 5.08 | 4.56 | 6.93 | 9.08 | > 50
26 | COc1ccc(/C=C/c2cc(OC)cc(OC)c2/C=C/C(=O)NC(C)C)cc1 | 4.02 | 0.72 | 2.56 | 2.36 | 2.01 | 40.4
27 | COc1ccc(/C=C/c2cc(OC)cc(OC)c2/C=C/C(=O)NC(C)(C)C)cc1 | 7.98 | 5.29 | 13.6 | 8.67 | 11.1 | > 50
28 | COc1ccc(/C=C/c2cc(OC)cc(OC)c2/C=C/C(=O)NCc2ccco2)cc1 | 10.1 | 3.15 | 5.42 | 6.42 | 9.67 | 29.1
29 | COc1ccc(/C=C/c2cc(OC)cc(OC)c2/C=C/C(=O)NCC(C)C)cc1 | 12.7 | 6.12 | 5.29 | 10.4 | 15.1 | > 50
30 | COc1ccc(/C=C/c2cc(OC)cc(OC)c2/C=C/C(=O)N(CC(C)C)CC(C)C)cc1 | 4.85 | 2.56 | 2.39 | 3.35 | 6.84 | > 50
31 | CCCCCCNC(=O)/C=C/c1c(/C=C/c2ccc(OC)cc2)cc(OC)cc1OC | 7.18 | 5.01 | 5.53 | 6.23 | 8.99 | 34.7
32 | COc1ccc(/C=C/c2cc(OC)cc(OC)c2/C=C/C(=O)N2CCC(c3ccccc3)CC2)cc1 | 9.18 | 3.55 | 4.23 | 6.69 | 8.57 | > 50
33 | CCN(CC)C(=O)/C=C/c1c(/C=C/c2ccc(OC)cc2)cc(OC)cc1OC | 3.98 | 2.15 | 6.55 | 3.35 | 4.67 | > 50
